Activity calls are given as the source filed them. No cut-off for these calls is given here.
Tests used:
[1] = Inhibition of amyloid beta (1-42) aggregation by thioflavin T competition binding experiment
Mus musculus [2] = organism: Mus musculus; assay: Binding affinity to beta-amyloid plaques in Alzheimer's disease Tg2576 mouse brain by thioflavin S staining; format: tissue-based
Method in brief: (§1)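 Tg2576 (female, 27-month-old) and wild-type (female, 27-month-old) mouse brains were cut into 10 µm serial sections. Sections were incubated 10 min with probe in 50% EtOH, washed twice for 1 min in 50% EtOH and examined by fluorescence microscopy. Serial sections were counterstained with thioflavin S to confirm plaques.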

Mus musculus [3] = organism: Mus musculus; assay: Binding affinity to beta-amyloid plaques in wild type mouse assessed as accumulation in brain by thioflavin S staining; format: tissue-based; method in brief: as §1
[4] = target: Amyloid-beta precursor protein (Homo sapiens) (UniProt P05067); assay: Binding affinity to beta-amyloid plaques in Alzheimer's disease patient temporal cortex by immunohistochemical staining; format: tissue-based
Method in brief: (§2)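 Probe staining was done on 5 µm sections of temporal cortex from AD brain and from adult normal brain, read by fluorescence microscopy. Serial sections were immunostained with anti-Aβ antibodies to compare the plaque staining pattern.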

[5] = target: Amyloid-beta precursor protein (Homo sapiens) (UniProt P05067); assay: Binding affinity to beta-amyloid plaques in normal patient brain section by immunohistochemical staining; method in brief: as §2

Amyloid-beta precursor protein (Homo sapiens), sequence (P05067 whole entry): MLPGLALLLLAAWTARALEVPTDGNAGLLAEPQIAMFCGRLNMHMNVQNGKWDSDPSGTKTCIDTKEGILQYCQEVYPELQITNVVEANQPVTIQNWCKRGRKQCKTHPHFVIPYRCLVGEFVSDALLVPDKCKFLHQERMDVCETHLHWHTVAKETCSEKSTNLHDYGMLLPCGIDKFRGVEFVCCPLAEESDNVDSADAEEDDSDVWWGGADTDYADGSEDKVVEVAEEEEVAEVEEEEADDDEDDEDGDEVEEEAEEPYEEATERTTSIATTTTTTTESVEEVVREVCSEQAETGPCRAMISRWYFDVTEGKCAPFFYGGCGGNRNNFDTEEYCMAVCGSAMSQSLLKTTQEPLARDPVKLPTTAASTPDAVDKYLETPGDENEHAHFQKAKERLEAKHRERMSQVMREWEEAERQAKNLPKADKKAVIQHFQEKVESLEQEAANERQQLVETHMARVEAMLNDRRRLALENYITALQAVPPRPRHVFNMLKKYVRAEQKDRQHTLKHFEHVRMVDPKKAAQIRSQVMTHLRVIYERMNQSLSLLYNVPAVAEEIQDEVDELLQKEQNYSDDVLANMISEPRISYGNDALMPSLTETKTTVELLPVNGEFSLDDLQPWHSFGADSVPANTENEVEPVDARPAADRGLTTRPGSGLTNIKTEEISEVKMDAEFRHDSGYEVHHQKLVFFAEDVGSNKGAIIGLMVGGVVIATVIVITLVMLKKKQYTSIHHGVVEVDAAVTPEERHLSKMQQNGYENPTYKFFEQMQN

Row | IC50 [1] [nM] | SMILES | Activity (Mus musculus [2]) | Activity (Mus musculus [3]) | Activity [4] | Activity [5]
1 | 110 | CN(C)c1ccc2nc(/C=C/c3ccc(C=C(C#N)C#N)cc3)sc2c1 | Active | inactive | Active | inactive
2 | 670 | [11CH3]Nc1ccc(-c2nc3ccc(O)cc3s2)cc1 [PITTSBURGH COMPOUND B] | – | – | – | –

Row | SMILES | IC50 [1] [nM] | Activity (Mus musculus [2]) | Activity (Mus musculus [3]) | Activity [4] | Activity [5]
3 | CN(C)c1ccc2nc(C=C(C#N)C#N)sc2c1 | 120 | Active | inactive | Active | inactive

Source: ChEMBL document CHEMBL1152597, “Push-pull benzothiazole derivatives as probes for detecting beta-amyloid plaques in Alzheimer's brains” (Bioorg Med Chem, 2009)
